Reference: ChEMBL document CHEMBL4842315, “Discovery and mechanism of action studies of 4,6-diphenylpyrimidine-2-carbohydrazides as utrophin modulators for the treatment of Duchenne muscular dystrophy” (Eur J Med Chem, 2021)
The source made the active and inactive calls. The calls are words filed in the database; no cut-off is given here.

Assays:
[1] = Upregulation of utrophin gene expression in mouse myoblasts expressing LUmdx and firefly luciferase assessed as activation of utrophin promoter by cell-based reporter assay; assay type: functional, tissue-based, Myoblast
In short: (§1)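 Immortalised myoblasts derived from the LUmdx mouse carry a utrophin promoter–firefly luciferase reporter, and promoter activation is read as luciferase signal. During screening, hits were counterscreened for firefly luciferase assay interference.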

Myoblast [2] = assay: Upregulation of AhR gene expression in DMD disease mouse model myoblasts expressing H2K-mdx utrnA-firefly luciferase assessed as fold increase in AhR mRNA at 30 uM by qRT-PCR analysis relative to control
[3] = Upregulation of utrophin gene expression in DMD disease mouse model myoblasts expressing H2K-mdx utrnA-firefly luciferase assessed as fold increase in utrophin mRNA at 3 uM by qRT-PCR analysis relative to control; assay type: functional, Myoblast
[4] = Upregulation of utrophin gene expression in DMD disease mouse model myoblasts expressing H2K-mdx utrnA-firefly luciferase assessed as fold increase in utrophin mRNA at 30 uM by qRT-PCR analysis relative to control; assay type: functional, Myoblast
Myoblast [5] = assay: Upregulation of utrophin gene expression in DMD disease mouse model myoblasts expressing H2K-mdx utrnA-firefly luciferase assessed as activation of utrophin promoter by cell-based reporter assay; assay type: functional, tissue-based
[6] = Apparent permeability of the compound across apical to basolateral side in human Caco-2 cells; assay type: ADME, cell-based; details: read-out: permeability
[7] = Upregulation of utrophin gene expression in mouse myoblasts expressing LUmdx and firefly luciferase assessed as activation of utrophin promoter at 0.1 to 50 uM by cell-based reporter assay relative to control; assay type: functional, Myoblast; details: dose 0.1-50 µM; in short: as §1
[8] = Mus musculus, Myoblast, read-out: EC50

SMILES	EC50 [1, 8]	EC50 ([1]; myoblast)	other results
Cc1cc(C)nc(C(=O)NN)n1	–	Not Active	–
CC(=O)NCCOCCOc1ccc(-c2cc(-c3ccccc3)nc(C(=O)NN)n2)cc1	12.7 µM	–	–
CCS(=O)(=O)c1ccc2oc(-c3ccc4ccccc4c3)nc2c1 [EZUTROMID]	–	–	fold change (FC) (Myoblast [2]): inactive; fold change (FC) [3]: 1.7
C#CCOCCOc1ccc(-c2cc(-c3ccccc3)nc(C(=O)NN)n2)cc1	14.9 µM	–	–
COc1cccc(-c2cc(-c3cccc(OC)c3)nc(C(=O)NN)n2)c1	9.22 µM	–	–
NNC(=O)c1nc(-c2ccccc2)cc(-c2ccc(C3(C(F)(F)F)N=N3)cc2)n1	7.22 µM	–	–
NNC(=O)c1nc(-c2ccccc2C(F)(F)F)cc(-c2ccccc2C(F)(F)F)n1	–	Not Active	–
C#CCOCCOc1ccc(-c2nc(C(=O)NN)nc(-c3ccc(C4(C(F)(F)F)N=N4)cc3)c2C)cc1	–	Not Active	–
NNC(=O)c1nc(-c2ccc(C(F)(F)F)cc2)cc(-c2ccc(C(F)(F)F)cc2)n1	> 10 µM	–	–
COc1cc(-c2ccccc2)nc(C(=O)NN)n1	–	Not Active	–
NNC(=O)c1nc(-c2cccc(C(F)(F)F)c2)cc(-c2cccc(C(F)(F)F)c2)n1	–	Not Active	–
NNC(=O)c1nc(-c2ccccc2F)cc(-c2ccccc2F)n1	11 µM	–	–
NNC(=O)c1nc(-c2cccc(F)c2)cc(-c2cccc(F)c2)n1	> 10 µM	–	–
COc1ccccc1-c1cc(-c2ccccc2OC)nc(C(=O)NN)n1	–	Not Active	–
NNC(=O)c1nc(-c2ccc(F)cc2)cc(-c2ccc(F)cc2)n1	12.8 µM	–	–
COc1ccc(-c2cc(-c3ccc(OC)cc3)nc(C(=O)NN)n2)cc1	7.14 µM	–	–
NNC(=O)c1ncccn1	–	Not Active	–
NNC(=O)c1nc(-c2ccccc2)cc(C2CCCCC2)n1	–	Not Active	–
C#CCOCCOc1ccc(-c2cc(-c3ccc(C4(C(F)(F)F)N=N4)cc3)nc(C(=O)NN)n2)cc1	20 µM	–	–

Continued, in another order:

EC50 [1, 8]	EC50 ([1]; myoblast)	SMILES	other results
4.65 µM	–	COCc1ccc(-c2cc(-c3ccccc3)nc(C(=O)NN)n2)cc1	–
–	Not Active	NNC(=O)c1cc(-c2ccccc2)cc(-c2ccccc2)n1	–
–	Not Active	O=C(O)c1nc(-c2ccccc2)cc(-c2ccccc2)n1	–
–	Not Active	COC(=O)c1nc(-c2ccccc2)cc(-c2ccccc2)n1	–
–	Not Active	Cc1c(-c2ccccc2)nc(C(=O)NN)nc1-c1ccccc1	–
1.57 µM	–	NNC(=O)c1nc(-c2ccccc2)cc(-c2ccc(O)cc2)n1	–
–	Not Active	NNC(=O)c1nc(-c2ccccc2)cc(-c2ccc(OCCOCc3ccccc3)cc2)n1	–
2.71 µM	–	CCOc1ccc(-c2cc(-c3ccccc3)nc(C(=O)NN)n2)cc1	–
1.9 µM	–	NNC(=O)c1nc(-c2ccccc2)cc(-c2ccc(CO)cc2)n1	–
–	Not Active	NNC(=O)c1nc(-c2ccccc2)cc(-c2ccc(Oc3ccccc3)cc2)n1	–
–	Not Active	NNC(=O)c1cnc(-c2ccccc2)cc1-c1ccccc1	–
–	Not Active	O=C(NO)c1nc(-c2ccccc2)cc(-c2ccccc2)n1	–
4.54 µM	–	CCCc1ccc(-c2cc(-c3ccccc3)nc(C(=O)NN)n2)cc1	–
–	Not Active	NNc1nc(-c2ccccc2)cc(-c2ccccc2)n1	–
–	Not Active	NNC(=O)Cc1nc(-c2ccccc2)cc(-c2ccccc2)n1	–
5.62 µM	–	CCCOc1ccc(-c2cc(-c3ccccc3)nc(C(=O)NN)n2)cc1	–
–	Not Active	N/N=C/c1nc(-c2ccccc2)cc(-c2ccccc2)n1	–
–	Not Active	NNC(=O)c1cc(-c2ccccc2)nc(-c2ccccc2)n1	–
8.98 µM	–	NNC(=O)c1nc(-c2ccccc2)nc(-c2ccccc2)n1	–
–	Not Active	CCCCOc1ccc(-c2cc(-c3ccccc3)nc(C(=O)NN)n2)cc1	–
20.5 µM	–	NNC(=O)c1nc(-c2ccccc2)cc(-c2ccccc2)n1	fold change (FC) [4]: 1.6; Activity (Myoblast [5]): inactive; Papp A→B [6]: 30.7 ×10⁻⁶ cm/s; fold change (FC) [7]: 2
8.95 µM	–	COCCOc1ccc(-c2cc(-c3ccccc3)nc(C(=O)NN)n2)cc1	–
–	Not Active	NC(=O)c1nc(-c2ccccc2)cc(-c2ccccc2)n1	–
2.28 µM	–	COc1ccc(-c2cc(-c3ccccc3)nc(C(=O)NN)n2)cc1	–
–	Not Active	NNC(=O)c1nc(Oc2ccccc2)cc(-c2ccccc2)n1	–
